Published values from different studies.
Protocols differ between the studies behind these lines. pEC50, pKd, pKi: −log10 of the molar value.
OPRK1: Kappa-type opioid receptor (OPRK1, Cavia porcellus, UniProt P41144)
HRH2: Histamine H2 receptor (HRH2, Homo sapiens, UniProt P25021)
ADRA1A: Alpha-1A adrenergic receptor (ADRA1A, Homo sapiens, UniProt P35348)

Cc1cc(O)cc(C)c1C[C@H](C)C(=O)N[C@@H]1C/C=C/CC[C@@H](C(N)=O)NC(=O)[C@H](Cc2ccccc2)NC(=O)[C@H](Cc2ccccc2)NC1=O
pKi (OPRK1; ligand displacement, radioligand; cell membranes): 6.20

CC[C@H](C)[C@H](NC(=O)[C@H](CO)NC(=O)[C@H](CC(=O)O)NC(=O)[C@H](CC(C)C)NC(=O)[C@@H](NC(=O)[C@H](CCCCN)NC(=O)[C@H](CC(N)=O)NC(=O)[C@@H](NC(=O)[C@H](CC(=O)O)NC(=O)[C@H](CO)NC(=O)[C@@H](NC(=O)[C@H](Cc1ccccc1)NC(=O)[C@H](CO)NC(=O)CNC(=O)[C@H](CC(=O)O)NC(=O)[C@@H](NC(=O)[C@@H](N)Cc1c[nH]cn1)C(C)C)[C@@H](C)O)C(C)C)C(C)C)C(=O)N[C@@H](C)C(=O)N[C@@H](C)C(=O)N[C@@H](CCCCN)C(=O)N[C@@H](CCC(=O)O)C(=O)N[C@@H](Cc1ccc(O)cc1)C(=O)N[C@@H](CC(C)C)C(=O)N[C@@H](CCC(N)=O)C(=O)N[C@@H](Cc1c[nH]c2ccccc12)C(=O)N[C@H](C(=O)N[C@@H](CCSC)C(=O)N[C@@H](CC(N)=O)C(=O)N[C@@H](CO)C(=O)N[C@@H](CCCCN)C(=O)N[C@@H](C)C(=O)N[C@@H](CO)C(=O)NCC(=O)O)C(C)C
pEC50 (Glucagon-like peptide 2 receptor (GLP2R, Homo sapiens, UniProt O95838); reporter gene, agonist, luciferase): < 6.00

N=C(N)NCCC[C@@H]1NC(=O)[C@H](Cc2ccc(O)cc2)NC(=O)[C@@H](CCCCN)NC(=O)[C@@H](Cc2ccccc2)NC1=O
pKi (OPRK1; ligand displacement, radioligand; cell membranes): 5.31

OC(c1ccc(F)cc1)C(F)(F)CCN1CCC(O)(c2ccc(Cl)cc2)CC1 (racemic)
pKi (HRH2; cell-free assay, radioligand): 5.32

CCCC[C@@H](NC(=O)[C@@H](N)Cc1ccc(O)cc1)C(=O)NCC(=O)N[C@@H](Cc1ccc(F)cc1)C(=O)N(C)CCC[C@@]1(c2ccc(F)cc2)OCc2cc(C#N)ccc21
pKi (ADRA1A; ligand displacement, radioligand): 5.18

C[C@H]1CC[C@@]2(OC1)O[C@H]1C[C@H]3[C@@H]4CC[C@@H]5C[C@@H](O[C@@H]6O[C@H](CO)[C@H](O)[C@H](O)[C@H]6O[C@@H]6O[C@H](CO)[C@@H](O)[C@H](O)[C@H]6O)CC[C@]5(C)[C@H]4CC[C@]3(C)[C@H]1[C@@H]2C
pKd (Angiotensin-converting enzyme 2 (ACE2, Homo sapiens, UniProt Q9BYF1); binding): 4.21

CNc1nc2cc(OCCCCN3CCN(c4cccc(Cl)c4Cl)CC3)ccc2s1
pKi (HRH2; ligand displacement, radioligand): 6.51

Cc1cc(O)cc(C)c1C[C@H](N)C(=O)N[C@H](CCCNC(=N)N)C(=O)N[C@@H](Cc1c[nH]c2ccccc12)C(=O)N[C@@H](CCCCN)C(N)=O
pKi (OPRK1; ligand displacement, radioligand; cell membranes): 7.78

C[C@@H](NC(=O)[C@@H](N)Cc1ccc(O)cc1)C(=O)NCC(=O)N[C@@H](Cc1ccccc1)C(=O)N(C)CCC[C@@]1(c2ccc(F)cc2)OCc2cc(C#N)ccc21
pKi (ADRA1A; ligand displacement, radioligand): 5.17

Cc1cccc(C)c1C[C@H](NC(=O)[C@@H](CCCNC(=N)N)NC(=O)[C@@H](N)Cc1c(C)cc(O)cc1C)C(=O)N[C@@H](CCCCN)C(N)=O
pKi (OPRK1; ligand displacement, radioligand; cell membranes): 8.33

Nc1ncnc2c1ncn2[C@@H]1O[C@H](COP(=O)(O)OP(=O)(O)NP(=O)(O)O)[C@@H](O)[C@H]1O
pKi (lptB (Escherichia coli, UniProt P0A9V1); ATPase activity, inhibitor): 1.60

CC(C)C[C@H](NC(=O)[C@H](CCCCN)NC(=O)[C@@H]1CCCN1C(=O)[C@@H](N)CCCNC(=N)N)C(=O)N[C@@H](CCCCN)C(=O)O
pKi (ADRA1A; cell-free assay, radioligand): < 5.00

Cc1cc(C)c(C[C@H](NC(=O)[C@@H](CCCNC(=N)N)NC(=O)[C@@H](N)Cc2c(C)cc(O)cc2C)C(=O)N[C@@H](CCCCN)C(N)=O)c(C)c1
pKi (OPRK1; ligand displacement, radioligand; cell membranes): 7.32
